Published values of several laboratories.
HTR2C: 5-hydroxytryptamine receptor 2C (HTR2C, Homo sapiens, UniProt P28335)
PLK1 polo-box: Serine/threonine-protein kinase PLK1, polo-box (PLK1, Homo sapiens, UniProt P53350)
HLA class I histocompatibility antigen, B alpha chain: HLA class I histocompatibility antigen, B alpha chain (Homo sapiens, UniProt P01889)
HTR2B: 5-hydroxytryptamine receptor 2B (HTR2B, Homo sapiens, UniProt P41595)

SMILES	target	assay	setting	endpoint	result
CCCC(NCCc1cc(OC)c(C#N)cc1OC)c1ccccc1O (stereo not shown)	HTR2C	calcium signal, agonist		EC50	7900 nM
CC(C)CC[C@@H](O)[C@@H](C)[C@H]1CC[C@H]2[C@@H]3CC=C4C[C@@H](O)CC[C@]4(C)[C@H]3CC[C@]12C	Cholesterol side-chain cleavage enzyme, mitochondrial (CYP11A1, Homo sapiens, UniProt P05108)	binding		Kd	163 nM
COc1cc(CCNC2CCCc3cccc(O)c32)c(OC)cc1C#N (stereo not shown)	HTR2C	G protein activation, agonist, BRET		EC50	5900 nM
CC(C)C[C@H](NC(=O)[C@H](CC(C)C)NC(=O)[C@@H]1CCCN1C(=O)[C@H](C)NC(=O)[C@@H](NC(=O)[C@H](C)N)C(C)C)C(=O)N[C@@H](Cc1c[nH]cn1)C(=O)N[C@@H](CO)C(=O)N[C@H](C(=O)O)[C@@H](C)OP(=O)(O)O	PLK1 polo-box	binding, MST	pH 8	Kd	46.3 nM
COc1cc2c3c(c1OC)-c1c(OC)ccc(Cl)c1CC3N(C)CC2 (racemic)	HTR2C	cell-free assay, radioligand		Ki	792 nM
CC[C@H](C)[C@H](NC(=O)[C@@H](N)CCSC)C(=O)N[C@@H](Cc1ccccc1)C(=O)N[C@@H](CC(=O)O)C(=O)N[C@@H](CCCCN)C(=O)N1CCC[C@H]1C(=O)N[C@H](C(=O)N[C@@H](Cc1ccc(O)cc1)C(=O)N[C@@H](Cc1ccccc1)C(=O)O)C(C)C	HLA class I histocompatibility antigen, B alpha chain	cell-free assay		IC50	36000 nM
c1cncc([C@@H]2CCCN2)c1	Neuronal acetylcholine receptor; alpha3/beta4 (Rattus norvegicus, UniProt P04757+P12392)	cell-free assay, radioligand		Ki	1300 nM
CC[C@H](C)[C@H](NC(=O)[C@H](Cc1ccccc1)NC(=O)[C@@H]1CCCN1C(=O)CNC(=O)[C@H](Cc1ccc(O)cc1)NC(=O)[C@H](CCSC)NC(=O)[C@@H](N)CCCNC(=N)N)C(=O)N[C@@H](Cc1c[nH]cn1)C(=O)N[C@@H](Cc1ccccc1)C(=O)O	HLA class I histocompatibility antigen, B alpha chain	cell-free assay		IC50	31400 nM
COc1cc(C(F)(F)F)c(OC)cc1C1CCCNC1 (stereo not shown)	HTR2C	calcium signal, agonist		EC50	71 nM
CC[C@H](C)[C@H](NC(=O)[C@H](CCCNC(=N)N)NC(=O)[C@H](CC(N)=O)NC(=O)[C@H](Cc1ccccc1)NC(=O)[C@@H](NC(=O)[C@@H](N)Cc1ccc(O)cc1)[C@@H](C)O)C(=O)N[C@@H](Cc1c[nH]cn1)C(=O)N[C@@H](CCC(=O)O)C(=O)N[C@@H](Cc1ccccc1)C(=O)O	HLA class I histocompatibility antigen, B alpha chain	cell-free assay		IC50	44000 nM
N#CC(C#N)=Cc1ccc([N+](=O)[O-])c(O)c1	Casein kinase I isoform delta (CSNK1D, Homo sapiens, UniProt P48730)	binding, SPR		Kd	> 50000 nM
CC[C@H](C)[C@H](NC(=O)[C@@H]1CCCN1C(=O)[C@H](CCC(=O)O)NC(=O)[C@H](CC(C)C)NC(=O)[C@@H](N)C(C)C)C(=O)N[C@@H](CC(C)C)C(=O)N[C@@H](Cc1c[nH]cn1)C(=O)N[C@@H](CO)C(=O)N[C@H](C(=O)O)[C@@H](C)OP(=O)(O)O	PLK1 polo-box	binding, MST	pH 8	Kd	13.7 nM
CC[C@H](C)[C@H](NC(=O)[C@@H]1CCCN1C(=O)[C@H](Cc1c[nH]cn1)NC(=O)[C@H](CCCCN)NC(=O)[C@H](Cc1ccc(O)cc1)NC(=O)[C@@H](NC(=O)[C@@H](N)Cc1ccc(O)cc1)[C@@H](C)O)C(=O)N[C@@H](Cc1ccc(O)cc1)C(=O)N[C@@H](CC(C)C)C(=O)O	HLA class I histocompatibility antigen, B alpha chain	cell-free assay		IC50	17700 nM
COc1cc2c(cc1OC)CN(CCc1ccc(NC(=O)c3cccc4c(=O)c5cccc(OC)c5[nH]c34)cc1)CC2	HTR2B	cell-free assay		Ki	222 nM
COc1cc2c(cc1OC)-c1c(OC)c(OC)cc3c1[C@H](C2)N(C)CC3	HTR2B	ligand displacement, radioligand		Ki	216 nM
CC(C)C[C@H](NC(=O)[C@H](CCC(N)=O)NC(=O)[C@H](CCCNC(=N)N)NC(=O)[C@H](CO)NC(=O)[C@H](Cc1ccc(O)cc1)NC(=O)[C@H](CC(C)C)NC(=O)[C@@H](N)CCCNC(=N)N)C(=O)N[C@@H](Cc1c[nH]cn1)C(=O)N[C@@H](Cc1ccccc1)C(=O)O	HLA class I histocompatibility antigen, B alpha chain	cell-free assay		IC50	7670 nM
